High-throughput results (PubChem BioAssay)
Sampled rows, rich in hits. Any-hit rate of the full collection: about 4.6%.
OX1R antag-1: OX1R (human) antagonism; AID 485270; actives 1.8% (n = 330,000); inhibition, % at 6.6 µM; O43613; OX1R-expressing cells, FRET antagonist read-out; in the data active = inhibition mostly above about 38%, no sharp cut-off; inactive = mostly below about 40%;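 note: 0% = agonist challenge alone and 100% = reference antagonist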
Target sequence (O43613 whole entry, looked up): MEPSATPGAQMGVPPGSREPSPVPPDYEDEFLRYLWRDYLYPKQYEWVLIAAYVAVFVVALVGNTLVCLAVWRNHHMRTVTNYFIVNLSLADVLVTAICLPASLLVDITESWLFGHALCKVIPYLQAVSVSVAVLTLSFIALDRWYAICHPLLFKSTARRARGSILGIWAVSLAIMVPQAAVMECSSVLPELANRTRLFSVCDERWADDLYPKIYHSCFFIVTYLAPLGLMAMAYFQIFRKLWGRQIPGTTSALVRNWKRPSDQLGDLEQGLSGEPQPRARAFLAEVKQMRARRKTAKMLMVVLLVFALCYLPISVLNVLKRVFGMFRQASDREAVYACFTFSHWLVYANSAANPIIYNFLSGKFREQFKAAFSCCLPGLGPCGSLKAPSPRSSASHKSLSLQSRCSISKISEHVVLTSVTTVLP
TAAR1 antag: human TAAR1 antagonism; Q96RJ0; CHO RD-HGA16 TAAR1, Fluo-8 calcium fluorescence, antagonist; inhibition, % at 3 µM; actives 1.5% (n = 360,000);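 active = inhibition above a per-plate cutoff, the mean inhibition of test compounds on that plate plus 3 SD, cut at about 49% in these data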;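 note: 0% = DMSO plus EC80 beta-PEA response and 100% = DMSO alone without agonist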
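Assay system: RD-HGA16 CHO cells with stable hTAAR1 and Gα16 / Reagent: EC80 β-phenethylamine stimulus / Doses: 3 µM, single point / Timing: dye loading 75 min at 37 °C, then 30 min room temperature / Measured by: Fluo-8 intracellular calcium dye fluorescence, real-time kinetic reads / Controls: vehicle wells and EC80 agonist wells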
GPR7 antag: human neuropeptides B/W receptor 1 antagonism | P48145 | GPR7-expressing cells, fluorescence antagonist assay | inhibition, % at 4.4 µM | actives 1.1% (n = 290,000); in the data active = inhibition above about 16%, passing the limit was not always enough;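 note: cells stimulated with the agonist NPW; 0% = agonist with vehicle and 100% = vehicle without agonist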
CHO parental Ca: signal in parental CHO cells, OX1R antagonist counter-screen; parental CHO-K1, ATP-induced calcium, Fluo-8 fluorescence; inhibition, % at 5.6 µM; actives 0.63% (n = 330,000); AID 463079;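 active = inhibition above that plate's mean sample inhibition plus 3 SD, cut at about 26% in these data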;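 note: 0% = ATP-challenged DMSO wells and 100% = DMSO wells without ATP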
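Test system: untransfected parental CHO cell line; also added: ATP stimulus; dosing: 5.6 µM, single dose; signal: calcium-sensitive Fluo-8 fluorescence; measure: percent inhibition of ATP-evoked calcium rise, normalized to controls; benchmarks: low control ATP plus DMSO, high control DMSO only; replication: one well per compound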
OX1R antag-2: antagonists of human orexin 1 receptor; O43613; CHO/OX1R cells, Fluo-8 calcium fluorescence, orexin A; inhibition, % at 5 µM; actives 0.43% (n = 330,000); AID 434989;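 active = inhibition above its plate's threshold, mean inhibition of all tested compounds on the plate plus 3 SD, cut at about 37% in these data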;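 note: 0% = orexin A challenge wells and 100% = SB-334867-A antagonist wells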
TAAR1 agonist: human TAAR1 agonism; AID 624467; CHO RD-HGA16 TAAR1, Fluo-8 calcium fluorescence; vehicle wells 0%, saturating PEA agonist 100%; Q96RJ0; activation, % at 3 µM; actives 0.99% (n = 360,000);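 active = activation above the mean activation of all test compounds in the run plus 3 SD, cut at about 38% in these data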
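Test system: RD-HGA16 (CHO) cells co-expressing Gα16 and hTAAR1; dosing: one-point dosing at 3 µM (nominal); timing: 17-24 h seeding, 75 min 37 °C dye, 30 min RT; signal: kinetic Fluo-8 calcium fluorescence; read-out basis: % activation relative to PEA EC100 response; controls: DMSO and PEA EC100; replicates: n 1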
* = called active by the depositor; ! = not active in a repeat.

`O=C(Cc1ccc(-n2c(=O)[nH]c3ccsc3c2=O)cc1)N1CCN(c2ccc(Cl)cc2)CC1` gave OX1R antag-1 8.2, TAAR1 antag 14.1, GPR7 antag 8.9, CHO parental Ca -16.9, OX1R antag-2 -15.5 and TAAR1 agonist -1.2.
Screening O=C(COc1ccccc1)NNC(=O)COc1ccc([N+](=O)[O-])cc1 returned OX1R antag-1 12.5, TAAR1 antag 11.9, GPR7 antag -7.6, CHO parental Ca -2.8, OX1R antag-2 8.9 and TAAR1 agonist -0.1.
O=C(Nc1cccc2cccnc12)c1ccc(Br)o1 was read as OX1R antag-1 75.4*, TAAR1 antag -9.7, GPR7 antag -11.3, CHO parental Ca -16.2, OX1R antag-2 9.4 and TAAR1 agonist 6.8.
Screening CC(Nc1nc2ccccc2n2cnnc12)c1ccccc1 (stereo unspecified) returned OX1R antag-1 17.5, TAAR1 antag -14.3, GPR7 antag -23.7, CHO parental Ca -32.8, OX1R antag-2 -26.1 and TAAR1 agonist 0.9.
Screening Oc1ccc(/C=C/c2ccnc3ccccc23)cc1 returned OX1R antag-1 27.0, TAAR1 antag -10.7, GPR7 antag 0.3, CHO parental Ca 8.1, OX1R antag-2 14.1 and TAAR1 agonist 13.5.
`COc1cc(-c2cc(NC=O)c3ncc(-c4ccccc4)n3c2)cc(OC)c1OC` gave TAAR1 antag 62.5* and TAAR1 agonist 12.7.
For NC(=O)C(F)(F)C12OC3C4C5CC(C6C5C3C61)C42 (stereo unspecified) the results were OX1R antag-1 4.0, TAAR1 antag -16.7, GPR7 antag -0.2, CHO parental Ca 9.4, OX1R antag-2 -12.5 and TAAR1 agonist 2.2.
Screening CCOC(=O)COc1cccc2c(=O)n(CC(=O)N3CCN(C(=O)OCC)CC3)ccc12 returned OX1R antag-1 9.2, TAAR1 antag -35.9, GPR7 antag 1.8, CHO parental Ca 6.2, OX1R antag-2 -0.4 and TAAR1 agonist -1.7.
For CCCCOc1ccc(Br)cc1CSC(=N)N the results were TAAR1 antag 72.6*, GPR7 antag 74.7* and TAAR1 agonist 102.7*.
`O=C(Cc1ccccc1)NNC(=O)c1ccc(NC(=O)c2ccccc2)cc1` gave OX1R antag-1 14.8, TAAR1 antag 12.5, GPR7 antag -8.3, CHO parental Ca -12.2, OX1R antag-2 -11.4 and TAAR1 agonist 4.3.
CCCCCCOc1ccc(/C(C)=N/NC2=NCCN2)cc1[N+](=O)[O-] was read as OX1R antag-1 4.8, TAAR1 antag -0.2, GPR7 antag 1.1, CHO parental Ca -2.5, OX1R antag-2 -6.3 and TAAR1 agonist 38.1*.
For Cc1ccc(-c2nc(CN(C)C(C3CC3)C3CC3)c(C)o2)cc1 the results were OX1R antag-1 48.7, TAAR1 antag 0.3, GPR7 antag -12.3, CHO parental Ca -13.0, OX1R antag-2 -31.9 and TAAR1 agonist 3.2.
COc1ccc(S(=O)(=O)Cc2ccc(C(=O)N3CCN(c4cc(C)ccc4C)CC3)o2)cc1 was read as OX1R antag-1 14.4, TAAR1 antag 20.4, GPR7 antag 12.0, CHO parental Ca -30.1, OX1R antag-2 -32.8 and TAAR1 agonist -1.3.
For CCN1CCN(Cc2ccc(NC(=O)c3cc(NC(=O)c4cc5cccc(OC)c5o4)cc(OC)c3)cc2C(F)(F)F)CC1 the results were OX1R antag-1 20.8, TAAR1 antag 59.0*!, CHO parental Ca -3.3, OX1R antag-2 -19.2 and TAAR1 agonist 11.4.
`CC(C)COP(=O)(OCC(C)C)C(Nc1ccccc1)c1ccccc1` (stereo unspecified) gave OX1R antag-1 22.8, TAAR1 antag 16.6, GPR7 antag 6.8, CHO parental Ca -24.3, OX1R antag-2 -26.9 and TAAR1 agonist 6.0.
C=CCn1c(SCC(=O)c2c(N)n(C3CC3)c(=O)[nH]c2=O)nnc1-c1ccoc1C was read as OX1R antag-1 -2.2, TAAR1 antag 3.0, CHO parental Ca -2.8, OX1R antag-2 -6.5 and TAAR1 agonist 1.4.
